Tests used:
Rattus norvegicus [1] = test: Antipyretic activity in Wistar rat assessed as change in LPS-induced rectal temperature at 100 mg/kg, po administered 30 mins before LPS challenge after 6 hrs; format: functional
Method in brief: (§1)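 Adult female Wistar rats, 170±20 g, fasted 24 h, dosed orally at 09:00; 30 min later E. coli 0111:B4 phenol-extracted LPS in apyrogenic saline given i.p. Rectal temperature by telethermometer probe just before and 1–7 h hourly after LPS; temperature index calculated from these readings. n = 6.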

Rattus norvegicus [2] = test: Antiinflammatory activity in […] 50 mg/kg, ip pretreated Wistar rat assessed as inhibition of carrageenan-induced hind paw edema volume at 100 mg/kg, po administered 60 mins before carrageenan challenge measured after 24 hrs; format: functional
Method in brief: (§2)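 Rats pretreated with SKF-525A 50 mg/kg i.p.; 1 h later oral dose at 100 mg/kg. 1 h after dosing, 0.1 ml of 1% carrageenan given subplantar into the right hind paw.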

Rattus norvegicus [3] = test: Antiinflammatory activity in po dosed Wistar rat assessed as inhibition of carrageenan-induced hind paw edema volume administered 60 mins before carrageenan challenge; format: functional
Rattus norvegicus [4] = test: Antiinflammatory activity in Wistar rat assessed as inhibition of carrageenan-induced hind paw edema volume at 100 mg/kg, po administered 60 mins before carrageenan challenge after 2 hrs relative to control; format: functional
Rattus norvegicus [5] = test: Antiinflammatory activity in […] 50 mg/kg, ip pretreated Wistar rat assessed as inhibition of carrageenan-induced hind paw edema volume at 100 mg/kg, po administered 60 mins before carrageenan challenge measured after 6 hrs; format: functional; method in brief: as §2
Rattus norvegicus [6] = test: Gastrointestinal toxicity in Wistar rat assessed as ulcer index at 100 mg/kg, po after 6 hrs; format: organism-based; set-up: dose 100 mg/kg, route oral; details: in vivo
Method in brief: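 Female Wistar rats, 175±25 g, fasted 24 h, dosed orally once; sacrificed 6 h later by cervical dislocation. Stomach opened along greater curvature, saline-washed, mucosa inspected with a hand lens. Lesions graded I (edema/hyperemia/petechiae), II (hemorrhagic lesions with small erosions), III (deep ulcers); UI = nI + 2nII + 3nIII. Mean ± SEM, n = 6.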

Rattus norvegicus [7] = test: Antiinflammatory activity in […] 50 mg/kg, ip pretreated Wistar rat assessed as inhibition carrageenan-induced hind paw edema volume at 100 mg/kg, po administered 60 mins before carrageenan challenge measured after 1 hr; format: functional; method in brief: as §2
Rattus norvegicus [8] = test: Antiinflammatory activity in […] 50 mg/kg, ip pretreated Wistar rat assessed as inhibition of carrageenan-induced hind paw edema volume at 100 mg/kg, po administered 60 mins before carrageenan challenge measured after 3 hrs; format: functional; method in brief: as §2
Rattus norvegicus [9] = test: Antiinflammatory activity in Wistar rat assessed as inhibition of carrageenan-induced hind paw edema volume at 100 mg/kg, po administered 60 mins before carrageenan challenge after 1 hr relative to control; format: functional
Rattus norvegicus [10] = test: Antipyretic activity in Wistar rat assessed as change in LPS-induced rectal temperature at 100 mg/kg, po administered 30 mins before LPS challenge after 7 hrs; format: functional; method in brief: as §1
Rattus norvegicus [11] = test: Gastrointestinal toxicity in Wistar rat assessed as ulcer index at 100 mg/kg, po after 14 days; format: organism-based; set-up: dose 100 mg/kg, route oral; details: in vivo, 336 h
Method in brief: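 Gastric mucosa examined for ulceration at post-mortem of female albino rats sacrificed at the end of the 14-day once-daily oral dosing in the Freund's adjuvant arthritis study; ulcer index scored per animal. Mean ± SEM, n = 6.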

Rattus norvegicus [12] = test: Toxicity in Wistar rat assessed as mortality at up to 1000 mg/kg, po after 24 hrs; format: organism-based; set-up: dose 1000 mg/kg, route oral; details: in vivo
Rattus norvegicus [13] = test: Antiinflammatory activity in […] 50 mg/kg, ip pretreated Wistar rat assessed as inhibition of carrageenan-induced hind paw edema volume at 100 mg/kg, po administered 60 mins before carrageenan challenge measured after 4 hrs; format: functional; method in brief: as §2
Rattus norvegicus [14] = test: Antiarthritic activity in Albino rat assessed as inhibition of Freund's complete adjuvant-induced paw volume at 100 mg/kg, po administered for 14 days daily once starting a day before adjuvant challenge measured on day 8; format: functional
Method in brief: (§3)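 Female albino rats, 160±10 g, six per group, dosed orally once daily for 14 days starting the day before 0.1 ml Freund's complete adjuvant into the right hind paw subplantar surface. Both hind paw volumes, measured up to a mark at the lateral malleolus, taken before and daily after adjuvant.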

Rattus norvegicus [15] = test: Antiinflammatory activity in […] 50 mg/kg, ip pretreated Wistar rat assessed as inhibition carrageenan-induced hind paw edema volume at 100 mg/kg, po administered 60 mins before carrageenan challenge measured after 2 hrs; format: functional; method in brief: as §2
Rattus norvegicus [16] = test: Antiarthritic activity in Albino rat assessed as inhibition of Freund's complete adjuvant-induced paw volume at 100 mg/kg, po administered for 14 days daily once starting a day before adjuvant challenge measured on day 3; format: functional; method in brief: as §3
Rattus norvegicus [17] = test: Antiinflammatory activity in Wistar rat assessed as inhibition of carrageenan-induced hind paw edema volume at 100 mg/kg, po administered 60 mins before carrageenan challenge after 3 hrs relative to control; format: functional
Rattus norvegicus [18] = test: Antipyretic activity in Wistar rat assessed as change in LPS-induced rectal temperature at 100 mg/kg, po administered 30 mins before LPS challenge after 1 hr; format: functional; method in brief: as §1
Rattus norvegicus [19] = test: Antipyretic activity in Wistar rat assessed as change in LPS-induced rectal temperature at 100 mg/kg, po administered 30 mins before LPS challenge after 4 hrs; format: functional; method in brief: as §1
Rattus norvegicus [20] = test: Antiinflammatory activity in Wistar rat assessed as inhibition of carrageenan-induced hind paw edema volume at 100 mg/kg, po administered 60 mins before carrageenan challenge after 4 hrs relative to control; format: functional
Rattus norvegicus [21] = test: Antipyretic activity in Wistar rat assessed as change in LPS-induced rectal temperature at 100 mg/kg, po administered 30 mins before LPS challenge after 5 hrs; format: functional; method in brief: as §1
Rattus norvegicus [22] = test: Antiinflammatory activity in Wistar rat assessed as inhibition of carrageenan-induced hind paw edema volume at 100 mg/kg, po administered 60 mins before carrageenan challenge after 6 hrs relative to control; format: functional
Rattus norvegicus [23] = test: Antipyretic activity in Wistar rat assessed as change in LPS-induced rectal temperature at 100 mg/kg, po administered 30 mins before LPS challenge after 2 hrs; format: functional; method in brief: as §1
Rattus norvegicus [24] = test: Antiinflammatory activity in Wistar rat assessed as inhibition of carrageenan-induced hind paw edema volume at 100 mg/kg, po administered 60 mins before carrageenan challenge after 24 hrs relative to control; format: functional
Rattus norvegicus [25] = test: Antiarthritic activity in Albino rat assessed as inhibition of Freund's complete adjuvant-induced paw volume at 100 mg/kg, po administered for 14 days daily once starting a day before adjuvant challenge measured on day 13; format: functional; method in brief: as §3
Mus musculus = test: Analgesic activity in Swiss albino mouse assessed as inhibition of acetic acid-induced writhing at 100 mg/kg, po administered 60 mins before acetic acid challenge after 5 to 15 mins relative to control; format: functional
Method in brief: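 Female Swiss albino mice, 20±5 g, fasted overnight with free water access, dosed orally; 1 h later injected i.p. with 1% v/v acetic acid at 0.1 ml/10 g. Writhes (full hind-limb extension) counted for 15 min, starting 5 min after injection; only animals giving 20 or more writhes used. % inhibition = 100(1−Wt/Wc) vs control group mean; six animals per group.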

Rattus norvegicus [26] = test: Antiarthritic activity in Freund's complete adjuvant challenged Albino rat model assessed as change in body weight at 100 mg/kg, po administered for 14 days daily once starting a day before adjuvant challenge; format: functional; details: 336 h, read-out: INH
Rattus norvegicus [27] = test: Antipyretic activity in Wistar rat assessed as change in LPS-induced rectal temperature at 100 mg/kg, po administered 30 mins before LPS challenge after 3 hrs; format: functional; method in brief: as §1

Row | SMILES | Activity (Rattus norvegicus [1]) | ED30 (Rattus norvegicus [3]) | inhibition in vivo at 100 mg/kg (Rattus norvegicus [4]) | UI (Rattus norvegicus [6]) | inhibition in vivo at 100 mg/kg (Rattus norvegicus [9]) | Activity (Rattus norvegicus [10]) | inhibition in vivo at 100 mg/kg (Rattus norvegicus [14]) | inhibition in vivo at 100 mg/kg (Rattus norvegicus [16]) | inhibition in vivo at 100 mg/kg (Rattus norvegicus [17]) | Activity (Rattus norvegicus [18]) | Activity (Rattus norvegicus [19]) | inhibition in vivo at 100 mg/kg (Rattus norvegicus [20]) | Activity (Rattus norvegicus [21]) | inhibition in vivo at 100 mg/kg (Rattus norvegicus [22]) | Activity (Rattus norvegicus [23]) | inhibition in vivo at 100 mg/kg (Rattus norvegicus [24]) | inhibition in vivo at 100 mg/kg (Rattus norvegicus [25]) | inhibition in vivo at 100 mg/kg (Mus musculus) | inhibition in vivo at 100 mg/kg (Rattus norvegicus [26]) | Activity (Rattus norvegicus [27]) | further results
1 | CCCCCCNC(=O)CC1CCc2cc(OC)c(OC)cc21 (stereo unspecified) | 0.53 °C | 24 mg/kg | 31% | 0 | 46.9% | 0.54 °C | 28.8% | 31.2% | 40.6% | -0.56 °C | 0.11 °C | 39.1% | 0.38 °C | 39.8% | -0.94 °C | 43.3% | 39.4% | 82.2% | 7.64 g | -0.23 °C | inhibition (INH) (Rattus norvegicus [2]): 45.45%; inhibition (INH) (Rattus norvegicus [5]): 40.42%; inhibition (INH) (Rattus norvegicus [7]): 52.38%; inhibition (INH) (Rattus norvegicus [8]): 43.08%; UI (Rattus norvegicus [11]): 0; Activity (Rattus norvegicus [12]): Non-toxic; inhibition (INH) (Rattus norvegicus [13]): 38.6%; inhibition (INH) (Rattus norvegicus [15]): 36.58%
2 | CC(=O)Oc1ccccc1C(=O)O [ASPIRIN] | 0.17 °C | – | – | – | – | 0.23 °C | – | – | – | -0.43 °C | 0.05 °C | – | 0.11 °C | – | -1.45 °C | – | – | 61.5% | – | -0.51 °C | –
3 | COc1cc2c(cc1OC)C(CC(=O)NC(C)C)CC2 (stereo unspecified) | 0.55 °C | – | 37% | 0 | 31.2% | 0.59 °C | – | – | 30.4% | -0.41 °C | 0.19 °C | 39.1% | 0.43 °C | 37% | -1.51 °C | 30% | – | 29.3% | – | -0.39 °C | –
4 | COc1cc2c(cc1OC)C(CC(=O)NCCO)CC2 (stereo unspecified) | 0.65 °C | – | 0% | – | 0% | 0.66 °C | – | – | 12.3% | -0.65 °C | 0.34 °C | 9.37% | 0.57 °C | 13% | -1.93 °C | 13.3% | – | 29.8% | – | 0.17 °C | –
5 | COc1cc2c(cc1OC)C(CC(=O)NC1CCCCC1)CC2 (stereo unspecified) | 0.45 °C | 20 mg/kg | 56% | 0 | 50% | 0.43 °C | 31.8% | 29% | 49.3% | -0.33 °C | 0.05 °C | 50% | 0.51 °C | 48.1% | -1.26 °C | 53.3% | 33.3% | 44.7% | 6.84 g | -0.67 °C | UI (Rattus norvegicus [11]): 0; Activity (Rattus norvegicus [12]): Non-toxic
6 | COc1cc2c(cc1OC)C(CC(=O)N1CCNCC1)CC2 (stereo unspecified) | 0.19 °C | – | 44% | 0 | 62.5% | 0.16 °C | 28.8% | 35.3% | 42% | -0.45 °C | -0.18 °C | 40.6% | 0.11 °C | 33.3% | -1.23 °C | 65% | 2.35% | 68.8% | 3.11 g | -0.85 °C | –
